The subject of assay [1] is Leishmania major. Put plainly: Antileishmanial activity against Leishmania major. It counts as functional, organism-based.
The subject of assay [2] is Micrococcus luteus. Nature of the assay: Antibacterial activity against Micrococcus luteus by agar well diffusion method. Type of assay: functional. Background: Agar diffusion results depend on both activity and mobility in agar.
For assay [3], the system named is Pseudomonas. Nature of the assay: Antibacterial activity against Pseudomonas pallida assessed as zone of inhibition at 1.0 mg/mL by agar well diffusion method. It counts as functional. As to conditions: for zone of inhibition at 1000 µg/mL: read-out: IZ. The method in brief: (§1)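 Agar well diffusion with pure compounds loaded into wells at 1.0 mg/mL. Zone of inhibition read in mm. Ampicillin is the reference for Gram-positive strains and gentamicin for Gram-negative strains.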

In assay [4] the test system is Pseudomonas. Nature of the assay: Antibacterial activity against Pseudomonas pallida by agar well diffusion method. Type of assay: functional.
Assay [5] deals with Bacillus subtilis. Put plainly: Antibacterial activity against Bacillus subtilis assessed as zone of inhibition at 1.0 mg/mL by agar well diffusion method. As to conditions: read-out: IZ. It counts as functional. The method in brief:
as §1

Assay [6] deals with Micrococcus luteus. Put plainly: Antibacterial activity against Micrococcus luteus assessed as zone of inhibition at 1.0 mg/mL by agar well diffusion method. It counts as functional. As to conditions: for zone of inhibition at 1000 µg/mL: read-out: IZ. In a few lines: as §1
In assay [7] the target is Acetylcholinesterase (Homo sapiens, UniProt P22303). Put plainly: Inhibition of acetylcholinesterase.
Assay [8] relates to Enterococcus faecalis. Put plainly: Antibacterial activity against Streptococcus faecalis assessed as zone of inhibition at 1.0 mg/mL by agar well diffusion method. It counts as functional. As to conditions: for zone of inhibition at 1000 µg/mL: read-out: IZ. The method in brief:
as §1

Assay [9] relates to Bacillus subtilis. Put plainly: Antibacterial activity against Bacillus subtilis by agar well diffusion method. It counts as functional.
In assay [10] the target is Cholinesterase (Homo sapiens, UniProt P06276). Put plainly: Inhibition of butyrylcholinesterase. The method in brief: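 In vitro enzyme inhibition assay, reported as IC50 with the standard error of the mean from five assays.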
Assay [11] relates to Enterococcus faecalis. Nature of the assay: Antibacterial activity against Streptococcus faecalis assessed as zone of inhibition at 0.25 mg/mL by agar well diffusion method. Type of assay: functional. The conditions noted are these: read-out: IZ. In a few lines: (§2)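 Reference antibiotic (ampicillin for these Gram-positive strains) tested by agar well diffusion at 0.25 mg/mL. Inhibition zone diameter recorded in mm.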

For assay [12], the system named is Micrococcus luteus. Nature of the assay: Antibacterial activity against Micrococcus luteus assessed as zone of inhibition at 0.25 mg/mL by agar well diffusion method. It counts as functional. The conditions noted are these: read-out: IZ. In a few lines: as §2
The subject of assay [13] is Bacillus subtilis. Nature of the assay: Antibacterial activity against Bacillus subtilis assessed as zone of inhibition at 0.25 mg/mL by agar well diffusion method. It counts as functional. As to conditions: read-out: IZ. The method in brief:
as §2

Values after ≈ are worked out from the molar mass of the structure shown. Active and inactive are the calls of the source. The rule behind the calls is not given here.

Sequence of Acetylcholinesterase (P22303 whole entry, the tested form may be a part): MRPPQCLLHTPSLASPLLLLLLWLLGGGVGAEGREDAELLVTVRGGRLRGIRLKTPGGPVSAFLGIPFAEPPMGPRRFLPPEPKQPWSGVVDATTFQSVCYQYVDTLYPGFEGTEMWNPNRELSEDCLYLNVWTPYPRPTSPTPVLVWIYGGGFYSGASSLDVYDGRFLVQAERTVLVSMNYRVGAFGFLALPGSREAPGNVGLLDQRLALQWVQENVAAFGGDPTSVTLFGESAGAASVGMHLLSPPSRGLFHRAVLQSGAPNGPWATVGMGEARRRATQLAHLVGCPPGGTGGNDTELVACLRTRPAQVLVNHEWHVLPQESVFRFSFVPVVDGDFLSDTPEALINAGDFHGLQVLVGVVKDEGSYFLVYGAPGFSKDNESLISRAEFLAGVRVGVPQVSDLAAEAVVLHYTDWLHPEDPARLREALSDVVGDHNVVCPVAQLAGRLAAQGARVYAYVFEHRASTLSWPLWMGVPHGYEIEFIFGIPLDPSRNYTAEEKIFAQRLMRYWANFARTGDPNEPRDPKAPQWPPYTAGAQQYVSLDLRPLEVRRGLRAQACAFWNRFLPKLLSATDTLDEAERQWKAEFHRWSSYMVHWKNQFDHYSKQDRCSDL
Sequence of Cholinesterase (P06276 whole entry, the tested form may be a part): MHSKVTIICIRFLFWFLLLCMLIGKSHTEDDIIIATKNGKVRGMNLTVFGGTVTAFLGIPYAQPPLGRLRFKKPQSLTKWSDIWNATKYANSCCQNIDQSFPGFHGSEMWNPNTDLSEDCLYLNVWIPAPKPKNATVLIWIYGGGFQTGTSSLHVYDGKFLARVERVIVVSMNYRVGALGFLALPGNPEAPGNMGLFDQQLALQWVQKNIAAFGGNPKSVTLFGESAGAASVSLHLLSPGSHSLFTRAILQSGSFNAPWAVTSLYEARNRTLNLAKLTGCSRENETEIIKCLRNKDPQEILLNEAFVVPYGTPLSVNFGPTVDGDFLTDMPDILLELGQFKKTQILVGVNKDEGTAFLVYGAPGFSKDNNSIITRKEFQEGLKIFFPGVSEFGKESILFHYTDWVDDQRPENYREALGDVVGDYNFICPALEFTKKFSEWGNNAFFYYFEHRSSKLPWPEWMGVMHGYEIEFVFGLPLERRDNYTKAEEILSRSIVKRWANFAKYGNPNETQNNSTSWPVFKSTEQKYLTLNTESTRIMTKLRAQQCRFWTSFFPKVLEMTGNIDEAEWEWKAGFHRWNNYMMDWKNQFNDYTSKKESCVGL

Broadly, the IC50 is the midpoint of a concentration-inhibition curve. The low end stands for greater potency in that assay, the high end for weaker potency in that assay. As to `N=C(N)c1ccc(OCCCCCOc2ccc(C(=N)N)cc2)cc1` [PENTAMIDINE], the IC50 in assay [1] is 7.5 µM.
Turning to `C[C@@H]1[C@H](O)[C@@H](C)/C=C/C=C/C=C/C=C/C=C/C=C/C=C/[C@H](O[C@@H]2O[C@H](C)[C@@H](O)[C@H](N)[C@@H]2O)C[C@@H]2O[C@](O)(C[C@@H](O)C[C@@H](O)[C@H](O)CC[C@@H](O)C[C@@H](O)CC(=O)O[C@H]1C)C[C@H](O)[C@H]2C(=O)O` [AMPHOTERICIN B], in [1], the midpoint of inhibition, the IC50, lay at 0.5 µM.
For orientation: MIC means the least concentration at which growth counts as inhibited. Low values mean greater potency, high ones weaker potency. Regarding `C[C@@H]([C@H]1CC=C2[C@@H]3CCC4=C[C@@H](N(C)C)CC[C@]4(C)[C@H]3CC[C@@]21C)N(C)C` [HOOKERIANAMIDE K], the values for the MIC in assay [2], in assay [4] and in [9] were 651 µM (≈ 241 µg/mL), 169 µM (≈ 62.6 µg/mL) and 338 µM (≈ 125 µg/mL), respectively. Also, the zone of inhibition at 1000 µg/mL in assay [3] stood at 10.5 mm; in assay [5], 13 mm; in assay [6] it was 9.5 mm; in [8] it was 10 mm. For the same compound, the IC50 worked out at 24.2 µM in assay [7], 6.8 µM in [1] and 4 µM in assay [10].
With `C[C@@H]([C@H]1CC[C@H]2[C@@H]3CC[C@H]4C[C@@H](N)CC[C@]4(C)[C@H]3CC[C@]12C)N(C)C` [CHONEMORPHINE], the values for the MIC in assay [2], in [4] and in [9] were 90.3 µM (≈ 31.3 µg/mL), 181 µM (≈ 62.6 µg/mL) and 90.3 µM (≈ 31.3 µg/mL), respectively. In addition, the zone of inhibition at 1000 µg/mL in assay [3] came out at 14 mm; in [5] it was 16.5 mm; in [6], 11.5 mm; in assay [8] it was 10 mm. The half-inhibitory concentration (IC50) came out at 28 µM in assay [7] and 0.5 µM in [10].
With `CC1(C)S[C@@H]2[C@H](NC(=O)[C@H](N)c3ccccc3)C(=O)N2[C@H]1C(=O)O` [AMPICILLIN], the MIC in assay [2] came to 5.6 µM (≈ 1.96 µg/mL); in assay [9] it was 89.7 µM (≈ 31.3 µg/mL). For the same compound, the zone of inhibition at 250 µg/mL stood at 25 mm in assay [11], 26 mm in assay [12] and 29 mm in [13].
With `CN[C@@H](C)[C@H]1CC[C@H]2[C@@H]3CC=C4C(=O)[C@@H](NC(=O)C=C(C)C)CC[C@]4(C)[C@H]3CC[C@]12C`, the result in assay [3], in [6] and in [8] was inactive. In [5], the zone of inhibition at 1000 µg/mL worked out at 9 mm. Besides, the IC50 in [7] worked out at 9.9 µM; in assay [10], 0.6 µM. This compound also yielded an MIC in assay [9] of 568 µM (≈ 242 µg/mL).
For the compound `CC(C)=CC(=O)N[C@H]1CC[C@@]2(C)[C@@H](CC[C@@H]3[C@@H]2CC[C@]2(C)C([C@H](C)N(C)C)=CC[C@@H]32)[C@H]1O` [HOOKERIANAMIDE J], the figures for the zone of inhibition at 1000 µg/mL in [3] and in assay [5] were 12 mm and 15 mm, respectively. The MIC in [4] is 70.7 µM (≈ 31.3 µg/mL); in assay [9], 141 µM (≈ 62.6 µg/mL). The result in assay [6] and in assay [8] was inactive. For the same compound, the IC50 in [7] came to 48.5 µM; in [1], 11.3 µM; in [10] it was 0.8 µM.
Regarding `CN[C@@H](C)[C@H]1CC[C@H]2[C@@H]3CC[C@H]4C[C@@H](N(C)C(=O)c5ccccc5)CC[C@]4(C)[C@H]3CC[C@]12C` [HOOKERIANAMIDE I], the MIC in assay [2] is 34.7 µM (≈ 15.6 µg/mL); in assay [4], 69.4 µM (≈ 31.3 µg/mL); in [9] it was 69.4 µM (≈ 31.3 µg/mL). The zone of inhibition at 1000 µg/mL in [3] turned out to be 18.5 mm; in [5], 17.5 mm; in assay [6], 18 mm; in assay [8] it was 8 mm. The compound further yielded an IC50 in assay [1] of 8.8 µM.
For the compound `C/C=C(\C)C(=O)N[C@H]1CC[C@]2(C)[C@H]3CC[C@]4(C)[C@@H]([C@H](C)NC)CC[C@H]4[C@@H]3CC[C@H]2[C@H]1OC(C)=O` [SARCOVAGINE C], the MIC in assay [2] stood at 64.3 µM (≈ 30.4 µg/mL); in assay [4], 32.1 µM (≈ 15.2 µg/mL); in [9], 64.3 µM (≈ 30.4 µg/mL). Moreover, the zone of inhibition at 1000 µg/mL in assay [3] was found to be 17.5 mm; in assay [5], 20 mm; in [6], 13.5 mm; in assay [8], 12 mm. In addition, the IC50 in assay [7] turned out to be 8.1 µM; in [1], 1.5 µM; in assay [10] it was 0.4 µM.
For the compound `C/C=C(\C)C(=O)NC1=CC[C@@]2(C)C(=CC[C@H]3[C@@H]4CC[C@H]([C@H](C)NC)[C@@]4(C)CC[C@@H]32)C1=O`, the MIC in assay [2] turned out to be 143 µM (≈ 60.6 µg/mL); in assay [4], 35.6 µM (≈ 15.1 µg/mL); in assay [9] it was 35.6 µM (≈ 15.1 µg/mL). Further, the zone of inhibition at 1000 µg/mL in assay [3] is 16.5 mm; in assay [5] it was 20 mm; in assay [6], 12.5 mm; in [8], 10 mm. The same compound had a concentration for half-maximal inhibition (IC50) in assay [1] of 21.3 µM.
As to `C[C@@H]([C@H]1CC[C@H]2[C@@H]3CC[C@H]4C(=O)C(NC=O)=CC[C@]4(C)[C@H]3CC[C@]12C)N(C)C` [HOOKERIANAMIDE H], the MIC in [2] and in assay [9] was 324 µM (≈ 125 µg/mL) each time. For the same compound, the result in assay [3] and in assay [8] was inactive. Besides, the zone of inhibition at 1000 µg/mL in [5] is 11.5 mm; in assay [6], 11 mm. This compound yielded an IC50 in assay [1] of 22.4 µM.
`C[C@@H]([C@H]1CC[C@H]2[C@@H]3CC[C@H]4C[C@@H](N(C)C)CC[C@]4(C)[C@H]3CC[C@]12C)N(C)C`: the minimum inhibitory concentration (MIC) in [2] stood at 167 µM (≈ 62.6 µg/mL); in [4], 167 µM (≈ 62.6 µg/mL); in [9], 83.5 µM (≈ 31.3 µg/mL). For the same compound, the zone of inhibition at 1000 µg/mL in [3] was 14.5 mm; in assay [5] it was 19 mm; in assay [6], 11 mm; in assay [8], 8 mm. Besides, the IC50 stood at 22.1 µM in assay [7] and 1.6 µM in assay [10].
`CN[C@@H](C)[C@H]1CC[C@H]2[C@@H]3CC[C@H]4[C@@H](OC(C)=O)[C@@H](NC(=O)C=C(C)C)CC[C@]4(C)[C@H]3CC[C@]12C` [VAGENINE A]: the values for the zone of inhibition at 1000 µg/mL in assay [3], in [5] and in [8] were 13.5 mm, 17 mm and 10 mm, respectively. Besides, the MIC in assay [4] and in assay [9] was 64.3 µM (≈ 30.4 µg/mL) in each case. The result in assay [6] was inactive. For the same compound, the IC50 in assay [1] is 3.3 µM.
